Experimental data as given in ChEMBL document CHEMBL1131089, “Physical parameters and biological stability of yttrium(III) diethylenetriaminepentaacetic acid derivative conjugates” (J Med Chem, 1998).

Tests used:
[1] = Fraction of 88Y (%) released from chelate after incubation in serum for 15 hours; format: ADME
How it was run: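 p-Nitrobenzyl DTPA derivatives converted to p-isothiocyanato form, conjugated to antibody B72.3, labeled with 88Y. Conjugates incubated in serum 15 h; released 88Y assessed by size-exclusion HPLC (TSK 3000SW, MES/Cl− buffer 0.02 M MES, 0.15 M NaCl, pH 6.5). 88Y-albumin eluted at 7.7 min, assigned against molecular weight standard. Injectate aliquots counted for HPLC recovery.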

[2] = Yttrium(III) stability constant of the compound.; format: physicochemical
How it was run: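 Spectrophotometric competition at 25 °C, μ = 0.1 M. Y(III) (3.950 × 10⁻⁶ M) with Arsenazo III (2.00 × 10⁻⁵ M) at pH 3.90, titrated with ligand aliquots. Absorbance drop at 652 nm after each equilibration gave conditional constants, converted to log K. Y–AAIII ML and ML₂ constants and extinction coefficients first obtained by titrating dye with YCl₃.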

[3] = organism: Mus musculus; assay: Percent injected dose per gram at 168 hour for mice injected with 88Y-Ligand-B 72.3; format: functional, organism-based

| Compound | 88Y-serum [1] | Log K [2] | ID/g femur [3] |
| --- | --- | --- | --- |
| O=C(O)CN(CCN(CC(=O)O)C(Cc1ccc([N+](=O)[O-])cc1)CN(CC(=O)O)CC(=O)O)CC(=O)O (centres undefined) | 7% | 21.7 | 5.2% |
| O=C(O)CN(CC(=O)O)[C@H](Cc1ccc([N+](=O)[O-])cc1)CN(CC(=O)O)[C@@H]1CCCC[C@H]1N(CC(=O)O)CC(=O)O | 3.79% | 24.7 | 3.6% |
| O=C(O)CN(CCN(CC(=O)O)CC(=O)O)CCN(CC(=O)O)CC(=O)O [PENTETIC ACID] | – | 22.4 | – |
| CC(CN(CC(=O)O)CC(=O)O)N(CC(=O)O)CC(Cc1ccc([N+](=O)[O-])cc1)N(CC(=O)O)CC(=O)O (centres undefined) | 4.84% | 22.5 | 3% |
| O=C(O)CN(CCN(CC(=O)O)[C@@H]1CCCC[C@H]1N(CC(=O)O)CC(=O)O)CC(=O)O | – | 24.2 | – |
| CC(CN(CC(=O)O)CC(Cc1ccc([N+](=O)[O-])cc1)N(CC(=O)O)CC(=O)O)N(CC(=O)O)CC(=O)O (centres undefined) | 6.27% | 22.5 | 2.5% |
| O=C(O)CN(CC(=O)O)[C@@H](Cc1ccc([N+](=O)[O-])cc1)CN(CC(=O)O)[C@@H]1CCCC[C@H]1N(CC(=O)O)CC(=O)O | 18.5% | 24.4 | 6.1% |
| O=C(O)CN(CCN(CC(=O)O)CC(Cc1ccc([N+](=O)[O-])cc1)N(CC(=O)O)CC(=O)O)CC(=O)O (centres undefined) | – | 21.5 | 4.3% |
